Experimental findings from article PMC4388048 (Journal of medicinal chemistry, 2015) are described below.

The nature of data set [1]: Optical properties in 100% FBS. It is filed as physicochemical. Particulars: pH 7.4, 37 °C. An outline of the steps:
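Absorbance (200–1100 nm) and fluorescence (350–1000 nm) spectra were recorded for 1 µM test dye in 100% FBS, pH 7.4, using fibre-optic spectrometers. Excitation was 8 mW from a 655 or 765 nm laser diode, chosen by structure. Quantum yield was calibrated against oxazine 725 in ethylene glycol (QY 19%) and ICG in DMSO (QY 13%), with absorbance matched at 655 and 765 nm.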

The nature of data set [2]: Optical stability in serum. It is filed as in vitro ADME, fetal bovine serum. Particulars: 100% FBS, pH 7.4, 37 °C, 24 h.
The format of data set [3] is in vivo. Particulars: CD-1 mice, 10 nmol intravenously, 4 h postinjection, N = 5. An outline of the steps:
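Anesthetised male CD-1 mice (~25 g; ketamine/xylazine i.p.) received test fluorophore intravenously. After 4 h of imaging, urine was collected from the bladder. Urine volume and optical absorbance were measured to estimate the amount of injected dye excreted.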

Data set [4] is described as follows: In vivo biodistribution and clearance by real-time NIR fluorescence imaging. The conditions noted are these: CD-1 mice, 10 nmol intravenously, imaging over 4 h. An outline of the steps: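 Male CD-1 mice (~25 g) were anesthetised with ketamine 100 mg/kg and xylazine 10 mg/kg i.p., then given 10 nmol of test fluorophore intravenously. Real-time FLARE imaging used 760 nm excitation at 11 mW/cm2 with white light (400–650 nm). Colour and NIR images were acquired together at up to 15 Hz. Resected organs were also imaged. Exposure and normalisation were held constant.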

For `Br.Br.CC1(C)C(/C=C/C2=C(Oc3ccc(CCN)cc3)C(=C/C=C3/N(CCC[N+](C)(C)C)c4ccc(S(=O)(=O)[O-])cc4C3(C)C)/CCC2)=[N+](CCC[N+](C)(C)C)c2ccc(S(=O)(=O)[O-])cc21.[Br-]` [compound 4, Mono(2-((E)-2-((E)-2-(4-(2-aminoethyl)phenoxy)-3-((E)-2-(3,3-dimethyl-5-sulfonato-1-(3-(trimethylammonio)propyl)-indolin-2-ylidene)ethylidene)cyclohex-1-en-1-yl)vinyl)-3,3-dimethyl-1-(3-(trimethylammonio)propyl)-3H-indol-1-ium-5-sulfonate) Tribromide], in data set [1], the molar extinction coefficient entry was “highest” and the quantum yield entry is recorded as “highest”. Moreover, the “Optical stability in serum” value in data set [2] is reported as “least stable”.

For `CC1(C)C(/C=C/C=C/C=C/C=C2\N(CCCCS(=O)(=O)O)c3ccc4ccccc4c3C2(C)C)=[N+](CCCCS(=O)(=O)[O-])c2ccc3ccccc3c21` [ICG, indocyanine green], the “Renal excretion amount in urine” value in data set [3] is 3 % ID.

Turning to “Mono(2-((E)-2-((E)-2-((4-(aminomethyl)phenyl)thio)-3-((E)-2-(3,3-dimethyl-5-sulfonato-1-(3-(trimethylammonio)propyl)indolin-2-ylidene)ethylidene)cyclohex-1-en-1-yl)vinyl)-3,3-dimethyl-1-(3-(trimethylammonio)propyl)-3H-indol-1-ium-5-sulfonate) Tribromide [compound 11]”, the “Optical stability in serum” value in data set [2] is listed as “increased stability”.

As to `Br.Br.CC1(C)C(/C=C/C2=C(Sc3ccc(C(=O)O)cc3)C(=C/C=C3/N(CCC[N+](C)(C)C)c4ccc(S(=O)(=O)[O-])cc4C3(C)C)/CCC2)=[N+](CCC[N+](C)(C)C)c2ccc(S(=O)(=O)[O-])cc21.[Br-]` [compound 8, Mono(2-((E)-2-((E)-2-((4-carboxyphenyl)thio)-3-((E)-2-(3,3-dimethyl-5-sulfonato-1-(3-(trimethylammonio)propyl)indolin-2-ylidene)ethylidene)cyclohex-1-en-1-yl)vinyl)-3,3-dimethyl-1-(3-(trimethylammonio)propyl)-3H-indol-1-ium-5-sulfonate) Tribromide], the uptake in liver entry in data set [4] was “weak uptake in liver”.

With “Mono(2-((E)-2-((E)-2-((4-(carboxymethyl)phenyl)thio)-3-((E)-2-(3,3-dimethyl-5-sulfonato-1-(3-(trimethylammonio)propyl)indolin-2-ylidene)ethylidene)cyclohex-1-en-1-yl)vinyl)-3,3-dimethyl-1-(3-(trimethylammonio)propyl)-3H-indol-1-ium-5-sulfonate) Tribromide [compound 9]”, the uptake in liver result in data set [4] was “weak uptake in liver”. Besides, the “Optical stability in serum” value in data set [2] is listed as “increased stability”.
